Assay results from ChEMBL document CHEMBL5357082, “Identification and Optimization of Small Molecule Pyrazolopyrimidine TLR7 Agonists for Applications in Immuno-oncology” (ACS Med Chem Lett, 2024).
Calls of active or inactive are those of the source. The rule behind the calls is not given here.

Key:
[1] = Metabolic stability in human liver microsomes assessed as compound remaining at 0.5 uM incubated for 10 mins in presence of NADPH by UV absorbance based assay; format: ADME, Microsome; conditions: read-out: Stability
Toll-like receptor 8 = target: T1, Toll-like receptor 8 (Homo sapiens, UniProt Q9NR97); test: Agonist activity at human TLR8
T1 sequence (Q9NR97 whole entry): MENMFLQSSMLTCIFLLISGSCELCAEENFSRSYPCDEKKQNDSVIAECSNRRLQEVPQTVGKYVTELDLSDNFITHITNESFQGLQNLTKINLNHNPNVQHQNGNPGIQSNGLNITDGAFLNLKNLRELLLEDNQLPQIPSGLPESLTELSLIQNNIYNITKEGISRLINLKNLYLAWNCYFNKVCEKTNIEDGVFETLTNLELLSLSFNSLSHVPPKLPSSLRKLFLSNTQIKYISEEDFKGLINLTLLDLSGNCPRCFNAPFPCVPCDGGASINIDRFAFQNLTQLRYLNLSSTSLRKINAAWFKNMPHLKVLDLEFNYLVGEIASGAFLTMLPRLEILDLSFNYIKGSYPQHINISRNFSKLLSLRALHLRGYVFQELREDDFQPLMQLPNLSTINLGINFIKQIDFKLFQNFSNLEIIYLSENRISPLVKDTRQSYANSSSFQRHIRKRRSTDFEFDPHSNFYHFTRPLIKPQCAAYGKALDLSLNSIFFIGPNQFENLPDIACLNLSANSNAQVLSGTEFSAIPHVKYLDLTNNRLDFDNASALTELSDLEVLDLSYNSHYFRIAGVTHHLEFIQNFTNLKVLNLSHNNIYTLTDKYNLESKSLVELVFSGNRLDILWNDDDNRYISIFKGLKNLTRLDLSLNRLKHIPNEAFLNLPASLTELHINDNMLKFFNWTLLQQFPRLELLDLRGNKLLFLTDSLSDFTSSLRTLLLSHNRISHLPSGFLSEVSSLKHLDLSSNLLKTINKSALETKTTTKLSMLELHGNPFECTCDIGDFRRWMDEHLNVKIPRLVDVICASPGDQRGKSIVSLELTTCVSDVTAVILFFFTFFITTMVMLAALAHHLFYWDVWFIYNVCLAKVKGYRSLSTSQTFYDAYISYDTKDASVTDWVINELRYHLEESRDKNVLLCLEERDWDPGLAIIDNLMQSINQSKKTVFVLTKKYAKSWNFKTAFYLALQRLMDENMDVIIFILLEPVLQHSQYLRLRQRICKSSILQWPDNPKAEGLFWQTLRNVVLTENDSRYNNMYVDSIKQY

Cytochrome P450 1A2 = target: T2, Cytochrome P450 1A2 (Homo sapiens, UniProt P05177); test: Inhibition of CYP1A2 (unknown origin); format: ADME
T2 sequence (P05177 whole entry): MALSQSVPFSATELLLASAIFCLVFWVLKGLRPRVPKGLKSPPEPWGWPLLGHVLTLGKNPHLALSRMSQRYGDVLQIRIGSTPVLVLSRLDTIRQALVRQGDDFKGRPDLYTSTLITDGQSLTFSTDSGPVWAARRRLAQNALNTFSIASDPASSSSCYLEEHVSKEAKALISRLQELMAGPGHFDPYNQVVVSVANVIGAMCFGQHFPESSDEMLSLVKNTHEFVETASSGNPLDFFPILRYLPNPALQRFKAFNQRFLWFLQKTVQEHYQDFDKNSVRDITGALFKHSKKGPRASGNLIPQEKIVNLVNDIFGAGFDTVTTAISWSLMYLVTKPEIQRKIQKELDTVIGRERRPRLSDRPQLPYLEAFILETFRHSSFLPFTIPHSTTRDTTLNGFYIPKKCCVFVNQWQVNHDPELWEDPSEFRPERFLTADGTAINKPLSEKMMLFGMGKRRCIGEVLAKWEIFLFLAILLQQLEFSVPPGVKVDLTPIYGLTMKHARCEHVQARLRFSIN

Mus musculus = test: Immunostimulatory activity in nontumor bearing Balb/C mouse assessed as increase in IFNalpha production in serum at 0.5 to 1 mg/kg, iv measured after 2 hrs by ELISA; format: functional, organism-based; conditions: dose 0.5-1 mg/kg
Outline: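 Nontumor-bearing female Balb/C mice received a single 1 mg/kg dose. Serum IFNα was measured 2 h after administration, with N = 9 mice per group.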

Cytochrome P450 2D6 = Cytochrome P450 2D6 (Homo sapiens, UniProt P10635); test: Inhibition of CYP2D6 (unknown origin); format: ADME
[2] = Half life in nontumor bearing Balb/C mouse at 0.5 mg/kg; format: ADME, organism-based; conditions: in vivo
Cytochrome P450 3A4 [3] = target: T3, Cytochrome P450 3A4 (Homo sapiens, UniProt P08684); test: Inhibition of CYP3A4 (unknown origin) using BFC as substrate; format: ADME
CT26 = test: Antitumor activity against syngeneic mouse CT26 cells implanted in Balb/cAnNHsd mouse assessed as complete tumor regression with no relapse at 2.5 mg/kg, ip administered once a week for 4 weeks in presence of aPD1 antibody and measured twice weekly by digital caliper analysis; format: functional, organism-based
Outline: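 Syngeneic CT-26 tumors in mice. The TLR7 agonist was given at 0.5 or 2.5 mg/kg weekly for 4 doses (QWx4). It was combined with anti-PD1 antibody at 10 mg/kg IP, every 4 days for 7 doses (Q4Dx7). Tumor growth was followed, including 27 days after compound dosing stopped.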

[4] = target: Voltage-gated inwardly rectifying potassium channel KCNH2 (Homo sapiens, UniProt Q12809); test: Inhibition of hERG; format: toxicity
Cytochrome P450 3A4 [5] = target: T3, Cytochrome P450 3A4; test: Inhibition of CYP3A4 (unknown origin) using BFC as substrate preincubated with compound followed by substrate addition at 30 mins; format: ADME
[6] = Clearance in nontumor bearing Balb/C mouse at 0.5 mg/kg; format: ADME, organism-based; conditions: in vivo
[7] = Drug concentration in nontumor bearing Balb/C mouse at 0.5 mg/kg measured after 5 mins; format: ADME, organism-based; conditions: in vivo, read-out: Drug uptake
[8] = AUClast in nontumor bearing Balb/C mouse at 0.5 mg/kg; format: ADME, organism-based; set-up: dose 0.5 mg/kg; conditions: in vivo
Cytochrome P450 2C8 = target: T4, Cytochrome P450 2C8 (Homo sapiens, UniProt P10632); test: Inhibition of CYP2C8 (unknown origin); format: ADME
T4 sequence (P10632 whole entry): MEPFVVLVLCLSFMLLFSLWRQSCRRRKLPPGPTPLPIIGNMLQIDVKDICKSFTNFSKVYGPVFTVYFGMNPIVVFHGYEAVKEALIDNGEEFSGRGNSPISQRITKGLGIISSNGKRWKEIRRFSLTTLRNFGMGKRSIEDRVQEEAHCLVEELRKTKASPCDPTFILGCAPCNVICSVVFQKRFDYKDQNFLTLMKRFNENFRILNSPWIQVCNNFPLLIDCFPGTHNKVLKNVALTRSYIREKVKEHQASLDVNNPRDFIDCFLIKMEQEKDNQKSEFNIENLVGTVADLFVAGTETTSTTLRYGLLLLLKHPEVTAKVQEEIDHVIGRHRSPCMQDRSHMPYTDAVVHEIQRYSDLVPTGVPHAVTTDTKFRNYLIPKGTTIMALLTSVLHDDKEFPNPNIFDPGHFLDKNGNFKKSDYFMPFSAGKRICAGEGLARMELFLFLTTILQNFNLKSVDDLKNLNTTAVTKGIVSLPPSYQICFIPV

Cytochrome P450 3A4 [9] = target: T3, Cytochrome P450 3A4; test: Inhibition of CYP3A4 (unknown origin) using BFC as substrate preincubated with compound followed by substrate addition at 5 mins; format: ADME

T3 sequence (P08684 whole entry): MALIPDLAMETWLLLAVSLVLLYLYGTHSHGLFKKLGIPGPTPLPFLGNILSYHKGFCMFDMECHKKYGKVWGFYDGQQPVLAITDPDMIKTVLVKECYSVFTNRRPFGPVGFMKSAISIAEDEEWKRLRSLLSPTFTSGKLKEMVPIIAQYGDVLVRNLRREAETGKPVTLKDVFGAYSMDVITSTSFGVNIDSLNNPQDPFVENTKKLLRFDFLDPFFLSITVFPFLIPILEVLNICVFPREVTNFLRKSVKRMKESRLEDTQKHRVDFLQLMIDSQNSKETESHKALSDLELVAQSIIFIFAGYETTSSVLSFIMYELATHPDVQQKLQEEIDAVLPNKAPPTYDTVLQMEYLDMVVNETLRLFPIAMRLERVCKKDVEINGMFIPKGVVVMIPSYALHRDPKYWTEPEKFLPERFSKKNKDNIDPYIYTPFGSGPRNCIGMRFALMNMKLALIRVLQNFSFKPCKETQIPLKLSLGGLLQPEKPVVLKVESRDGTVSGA
Chain of Cytochrome P450 2D6 (P10635 whole entry): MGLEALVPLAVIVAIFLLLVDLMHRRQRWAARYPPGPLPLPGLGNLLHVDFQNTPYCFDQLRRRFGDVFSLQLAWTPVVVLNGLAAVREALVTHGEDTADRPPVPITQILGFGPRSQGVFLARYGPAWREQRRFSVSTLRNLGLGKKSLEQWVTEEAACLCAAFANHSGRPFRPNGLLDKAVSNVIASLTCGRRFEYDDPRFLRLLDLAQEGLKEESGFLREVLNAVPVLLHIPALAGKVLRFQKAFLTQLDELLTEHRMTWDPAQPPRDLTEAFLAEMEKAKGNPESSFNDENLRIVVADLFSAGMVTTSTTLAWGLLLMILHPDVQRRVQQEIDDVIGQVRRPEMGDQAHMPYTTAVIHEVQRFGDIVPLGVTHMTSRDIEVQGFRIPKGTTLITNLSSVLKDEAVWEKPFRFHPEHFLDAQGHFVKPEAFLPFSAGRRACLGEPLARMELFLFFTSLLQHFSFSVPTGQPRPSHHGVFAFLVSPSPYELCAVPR
Chain of Voltage-gated inwardly rectifying potassium channel KCNH2 (Q12809 whole entry): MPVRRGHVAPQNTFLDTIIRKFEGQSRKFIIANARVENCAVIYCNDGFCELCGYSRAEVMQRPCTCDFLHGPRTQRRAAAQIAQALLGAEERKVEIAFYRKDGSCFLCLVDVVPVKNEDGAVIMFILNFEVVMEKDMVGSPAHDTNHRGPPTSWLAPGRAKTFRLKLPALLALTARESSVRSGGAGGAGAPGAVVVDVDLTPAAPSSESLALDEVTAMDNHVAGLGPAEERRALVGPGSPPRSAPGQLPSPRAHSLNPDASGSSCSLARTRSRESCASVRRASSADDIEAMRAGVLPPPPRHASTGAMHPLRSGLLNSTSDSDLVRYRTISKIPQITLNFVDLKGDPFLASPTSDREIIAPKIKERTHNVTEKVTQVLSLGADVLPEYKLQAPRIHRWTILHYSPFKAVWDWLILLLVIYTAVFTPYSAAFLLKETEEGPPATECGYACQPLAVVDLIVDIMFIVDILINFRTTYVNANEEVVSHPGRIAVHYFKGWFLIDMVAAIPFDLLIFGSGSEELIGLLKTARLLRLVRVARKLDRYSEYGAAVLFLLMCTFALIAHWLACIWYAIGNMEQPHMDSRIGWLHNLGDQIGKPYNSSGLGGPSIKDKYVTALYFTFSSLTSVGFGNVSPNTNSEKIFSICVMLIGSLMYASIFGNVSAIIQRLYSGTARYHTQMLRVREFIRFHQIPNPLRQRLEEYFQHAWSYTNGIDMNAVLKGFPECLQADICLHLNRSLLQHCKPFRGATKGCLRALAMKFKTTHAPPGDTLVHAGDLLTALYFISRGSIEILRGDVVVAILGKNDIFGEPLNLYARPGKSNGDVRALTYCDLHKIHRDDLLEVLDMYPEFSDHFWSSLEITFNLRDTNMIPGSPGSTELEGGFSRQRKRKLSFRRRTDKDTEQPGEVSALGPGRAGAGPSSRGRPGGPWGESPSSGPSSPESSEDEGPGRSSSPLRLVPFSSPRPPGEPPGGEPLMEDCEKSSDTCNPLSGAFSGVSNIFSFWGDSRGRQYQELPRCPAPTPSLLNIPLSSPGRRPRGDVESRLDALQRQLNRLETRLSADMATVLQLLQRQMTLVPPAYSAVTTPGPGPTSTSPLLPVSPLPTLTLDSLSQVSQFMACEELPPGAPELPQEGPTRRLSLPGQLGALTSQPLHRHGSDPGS

## CCC[C@@H](CCO)Nc1nc(N)nc2cnn(Cc3ncc(C4CCN(C5CCOCC5)CC4)cc3OC)c12
[1]
  remaining at 10 min, 0.5 µM: 86%
Toll-like receptor 8
  EC50: > 5 µM
Cytochrome P450 1A2
  IC50: > 20 µM
Mus musculus
  Activity: Active
Cytochrome P450 2D6
  IC50: > 20 µM
[2]
  half-life: 6.9 h
Cytochrome P450 3A4 [3]
  IC50: > 20 µM
CT26
  Activity: Active
[4]
  IC50: > 50 µM
Cytochrome P450 3A4 [5]
  IC50: > 20 µM
[6]
  clearance: 22 mL/min/kg
[7]
  concentration at 5 min: 266 nM
[8]
  AUC(0-t): 0.655 µM·h
Cytochrome P450 2C8
  IC50: > 20 µM
Cytochrome P450 3A4 [9]
  IC50: > 20 µM
